Activity calls are given as the source filed them. The rule behind the calls is not given here.
How the values were obtained:
HSC-2 [1] = assay: Cell cycle arrest in human HSC2 cells irradiated with 4.1 J/cm^2 broad spectrum light assessed as accumulation at sub-G1 phase at 0.25 uM after 2 hrs by flow cytometry relative to control; type: functional
Outline: (§1)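 HSC-2 cells given compound for 2 h, then irradiated with broad-spectrum light (or kept dark). Floating plus trypsinized adherent cells collected at set times after irradiation. Fixed in 70% ice-cold ethanol overnight at 4 °C, then stained 30 min with 20 μg/mL RNase A and 1 μM SYTOX Green. 1 × 10^4 cells read by flow cytometry (488 nm laser, FL1 530/30).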

Gallus gallus [2] = species: Gallus gallus; assay: Antiangiogenic activity against chicken chorioallantoic membrane irradiated with 20 to 40 J/cm^2 assessed as induction of vascular occlusion at 3.5 to 7 nmol/embryo; type: functional, tissue-based
Outline: (§2)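 Fertilized chicken eggs incubated at 37 °C, 65% humidity. On EDD-9, single iv bolus into the main CAM vessel in cremophor EL 5%, EtOH 5% in saline. One minute later, a 0.02 cm2 site with 5–100 μm vessels irradiated at 510–560 nm, 40 mW/cm2 (or left dark). After 24 h, FITC-dextran/Indian ink angiography and damage scoring per Lange et al.; at least 10 embryos, mean ± SEM.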

HSC-2 [3] = assay: Cell cycle arrest in human HSC2 cells irradiated with 4.1 J/cm^2 broad spectrum light assessed as accumulation at sub-G1 phase at 0.25 uM after 4 hrs by flow cytometry relative to control; type: functional; outline: as §1
Gallus gallus [4] = species: Gallus gallus; assay: Antiangiogenic activity against chicken chorioallantoic membrane in dark assessed as induction of vascular occlusion at 3.5 to 7 nmol/embryo; type: functional, tissue-based; outline: as §2
[5] = Phototoxicity against human HK1 cells irradiated with 4.1 J/cm^2 broad spectrum light treated 2 hrs before irradiation measured after 24 hrs by MTT assay; type: functional, cell-based; settings: HK-1, light or radiation study
Outline: (§3)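 HL60 at 15000 cells/well; HSC-2 and HK1 at 3000 cells/well, adhered overnight; phenol-red-free medium with 10% FBS. Compound tested at 0.001–100.0 μM from DMSO stock; controls 0.01% DMSO. After 2 h, irradiated with broad-spectrum light at 6.8 mW/cm2, or dark. After 24 h, MTT 4 h at 37 °C, formazan in DMSO, A570. Three determinations, mean ± SD.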

HSC-2 [6] = assay: Cell cycle arrest in human HSC2 cells in dark assessed as accumulation at G1 phase at 0.25 uM after 12 hrs by flow cytometry relative to control; type: functional; outline: as §1
HSC-2 [7] = assay: Induction of apoptosis in human HSC2 cells irradiated with 4.1 J/cm^2 broad spectrum light assessed as viable cells at 0.5 uM after 12 hrs of irradiation by annexin V-FITC staining; type: functional; settings: HSC-2, light or radiation study, read-out: Activity
Outline: (§4)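 HSC-2 cells at 50% confluency in dishes, treated 2 h, then irradiated (4.1 J/cm2 broad spectrum) or kept dark. At intervals, floating and trypsinized cells pooled, washed in cold PBS, resuspended at 1 × 10^6 cells/mL in binding buffer. Stained 15 min in the dark at room temperature with annexin V-FITC and propidium iodide. 1 × 10^4 cells read by flow cytometry (FL1, FL3).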

HSC-2 [8] = assay: Induction of apoptosis in human HSC2 cells in dark assessed as viable cells at 0.5 uM after 4 hrs of irradiation by annexin V-FITC staining; type: functional; settings: HSC-2, light or radiation study, read-out: Activity; outline: as §4
HSC-2 [9] = assay: Induction of apoptosis in human HSC2 cells irradiated with 4.1 J/cm^2 broad spectrum light assessed as viable cells at 0.5 uM after 16 hrs of irradiation by annexin V-FITC staining; type: functional; settings: HSC-2, light or radiation study, read-out: Activity; outline: as §4
HSC-2 [10] = assay: Induction of apoptosis in human HSC2 cells irradiated with 4.1 J/cm^2 broad spectrum light assessed as apoptotic cells at 0.5 uM after 24 hrs of irradiation by annexin V-FITC staining; type: functional; outline: as §4
HSC-2 [11] = assay: Cell cycle arrest in human HSC2 cells irradiated with 4.1 J/cm^2 broad spectrum light assessed as accumulation at sub-G1 phase at 0.25 uM after 8 hrs by flow cytometry relative to control; type: functional; outline: as §1
HSC-2 [12] = assay: Induction of apoptosis in human HSC2 cells in dark assessed as apoptotic cells at 0.5 uM after 24 hrs by annexin V-FITC staining; type: functional; outline: as §4
HSC-2 [13] = assay: Cell cycle arrest in human HSC2 cells in dark assessed as accumulation at sub-G1 phase at 0.25 uM after 12 hrs by flow cytometry relative to control; type: functional; outline: as §1
HSC-2 [14] = assay: Induction of apoptosis in human HSC2 cells irradiated with 4.1 J/cm^2 broad spectrum light assessed as apoptotic cells at 0.5 uM after 12 hrs of irradiation by annexin V-FITC staining; type: functional; outline: as §4
HSC-2 [15] = assay: Cell cycle arrest in human HSC2 cells irradiated with 4.1 J/cm^2 broad spectrum light assessed as accumulation at G2/M phase at 0.25 uM after 6 hrs by flow cytometry relative to control; type: functional; outline: as §1
HSC-2 [16] = assay: Induction of apoptosis in human HSC2 cells irradiated with 4.1 J/cm^2 broad spectrum light assessed as apoptotic cells at 0.5 uM after 16 hrs of irradiation by annexin V-FITC staining; type: functional; outline: as §4
HSC-2 [17] = assay: Cell cycle arrest in human HSC2 cells irradiated with 4.1 J/cm^2 broad spectrum light assessed as accumulation at G1 phase at 0.25 uM after 12 hrs by flow cytometry relative to control; type: functional; outline: as §1
HSC-2 [18] = assay: Cell cycle arrest in human HSC2 cells irradiated with 4.1 J/cm^2 broad spectrum light assessed as accumulation at G1 phase at 0.25 uM after 4 hrs by flow cytometry relative to control; type: functional; outline: as §1
HL-60 [19] = assay: Phototoxicity against human HL60 cells irradiated with 4.1 J/cm^2 broad spectrum light treated 2 hrs before irradiation measured after 24 hrs by MTT assay; type: functional, cell-based; settings: HL-60, light or radiation study; outline: as §3
HL-60 [20] = assay: Cytotoxicity against human HL60 cells after 24 hrs by MTT assay; type: functional, cell-based; settings: HL-60, 24 h; outline: as §3
HSC-2 [21] = assay: Cell cycle arrest in human HSC2 cells irradiated with 4.1 J/cm^2 broad spectrum light assessed as accumulation at sub-G1 phase at 0.25 uM after 12 hrs by flow cytometry relative to control; type: functional; outline: as §1
[22] = Cellular uptake in human HSC2 cells assessed as intracellular localization in to mitochondria labeled with rhodamine 123 dye at 100 nM by spinning disk confocal microscopy; type: ADME; settings: hsc-2, 0.1 µM
Outline: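 HSC-2 cells grown on glass coverslips, co-incubated at room temperature for 15–30 min with compound plus probe: ER-Tracker 100 nM, LysoTracker 500 nM or Rh123 100 nM. Rinsed in PBS. XY sections at 0.2 μm imaged; excitation 330–385 nm for ER/Lyso probes, 460–490 nm for Rh123, 520–550 nm for photosensitizer.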

HSC-2 [23] = assay: Cell cycle arrest in human HSC2 cells irradiated with 4.1 J/cm^2 broad spectrum light assessed as accumulation at G2/M phase at 0.25 uM after 12 hrs by flow cytometry relative to control; type: functional; outline: as §1
HSC-2 [24] = assay: Phototoxicity against human HSC2 cells irradiated with 4.1 J/cm^2 broad spectrum light treated 2 hrs before irradiation measured after 24 hrs by MTT assay; type: functional, cell-based; settings: HSC-2, light or radiation study; outline: as §3
HSC-2 [25] = assay: Cytotoxicity against human HSC2 cells after 24 hrs by MTT assay; type: functional, cell-based; settings: HSC-2, 24 h; outline: as §3
HSC-2 [26] = assay: Induction of apoptosis in human HSC2 cells irradiated with 4.1 J/cm^2 broad spectrum light assessed as viable cells at 0.5 uM after 24 hrs of irradiation by annexin V-FITC staining; type: functional; settings: HSC-2, light or radiation study, read-out: Activity; outline: as §4

CC1=C(I)C(C)=[N+]2C1=C(CCC(=O)O)c1c(C)c(I)c(C)n1[B-]2(F)F
Activity (HSC-2 [1]): 3.7%
Activity (Gallus gallus [2]): Active
Activity (HSC-2 [3]): 3.7%
Activity (Gallus gallus [4]): inactive
IC50 [5]: 570 nM
Activity (HSC-2 [6]): 55.2%
viability at 0.5 µM (HSC-2 [7]): 79.3%
viability at 0.5 µM (HSC-2 [8]): 97%
viability at 0.5 µM (HSC-2 [9]): 52.6%
Activity (HSC-2 [10]): 89.9%
Activity (HSC-2 [11]): 4.4%
Activity (HSC-2 [12]): 3%
Activity (HSC-2 [13]): 3.8%
Activity (HSC-2 [14]): 20.7%
Activity (HSC-2 [15]): 55.5%
Activity (HSC-2 [16]): 47.4%
Activity (HSC-2 [17]): 44.1%
Activity (HSC-2 [18]): 33.8%
IC50 (HL-60 [19]): 45 nM
IC50 (HL-60 [20]): > 100000 nM
Activity (HSC-2 [21]): 10.6%
Drug uptake [22]: Active
Activity (HSC-2 [23]): 26%
IC50 (HSC-2 [24]): 100 nM
IC50 (HSC-2 [25]): > 100000 nM
viability at 0.5 µM (HSC-2 [26]): 10.1%
